One assay concerns the target T1, hA1AR (Homo sapiens, UniProt P30542).
T1 sequence (P30542 1-326): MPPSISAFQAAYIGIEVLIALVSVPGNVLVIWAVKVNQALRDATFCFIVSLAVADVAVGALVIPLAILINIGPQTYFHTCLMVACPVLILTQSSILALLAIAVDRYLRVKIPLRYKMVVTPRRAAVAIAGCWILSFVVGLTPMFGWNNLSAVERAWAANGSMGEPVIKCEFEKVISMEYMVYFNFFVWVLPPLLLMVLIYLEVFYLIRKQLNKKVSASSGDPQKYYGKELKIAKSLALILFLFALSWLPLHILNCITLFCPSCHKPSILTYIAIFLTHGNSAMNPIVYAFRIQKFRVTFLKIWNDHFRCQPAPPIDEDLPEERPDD
To be noted: cited from earlier work.

In assay [1] the test system is formalin-induced nociceptive behavior. Particulars: cited from earlier work; for effect on second phase of formalin test in presence of A1AR antagonist 29: with 29 (DPCPX) 3 mg/kg ip.
Another assay has as its system mouse A1AR. Particulars: cited from earlier work.
Assay [2] deals with formalin-induced nociceptive behavior. Kind of assay: Formalin test. The format is in vivo. Particulars: mice; for effect of the combination of 28 and 31 in formalin test: 28 1 mg/kg ip + 31 1 mg/kg ip.
For assay [3], the target named is T2, A2B ARs (Homo sapiens, UniProt P29275).
T2 sequence (P29275 1-332): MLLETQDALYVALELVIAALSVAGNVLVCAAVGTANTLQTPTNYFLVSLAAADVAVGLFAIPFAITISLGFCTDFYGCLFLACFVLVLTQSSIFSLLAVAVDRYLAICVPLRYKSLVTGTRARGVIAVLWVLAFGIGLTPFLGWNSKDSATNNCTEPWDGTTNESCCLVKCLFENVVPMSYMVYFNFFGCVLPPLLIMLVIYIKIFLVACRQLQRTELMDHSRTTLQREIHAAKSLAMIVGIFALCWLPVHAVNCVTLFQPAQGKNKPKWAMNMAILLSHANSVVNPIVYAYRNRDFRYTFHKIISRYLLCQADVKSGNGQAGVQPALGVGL
Put plainly: Stimulation of adenylyl cyclase activity. In kind it is biochemical. In a few lines:
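Crude membranes came from CHO cells stably transfected with human A2B receptor, from a single high-speed spin. They were resuspended in 50 mM Tris/HCl, pH 7.4, and used immediately. Stimulation of adenylyl cyclase activity gave agonist EC50. […] Values are geometric means with 95% confidence intervals (n ≥ 3).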

The target of assay [4] is T2, A2B ARs. To be noted: hA2B; ref Petrelli et al.[7]; cited from earlier work.
Another assay deals with hA2A receptor (Homo sapiens, UniProt P29274). To be noted: ref Petrelli et al.[7]; cited from earlier work.

The values that follow come from PMC5669264 (Journal of medicinal chemistry, 2017).

“Also recorded” adds a separate entry of the source. Like-named read-outs stand apart in the source and are kept apart here.

hA2A receptor, sequence (P29274 whole entry): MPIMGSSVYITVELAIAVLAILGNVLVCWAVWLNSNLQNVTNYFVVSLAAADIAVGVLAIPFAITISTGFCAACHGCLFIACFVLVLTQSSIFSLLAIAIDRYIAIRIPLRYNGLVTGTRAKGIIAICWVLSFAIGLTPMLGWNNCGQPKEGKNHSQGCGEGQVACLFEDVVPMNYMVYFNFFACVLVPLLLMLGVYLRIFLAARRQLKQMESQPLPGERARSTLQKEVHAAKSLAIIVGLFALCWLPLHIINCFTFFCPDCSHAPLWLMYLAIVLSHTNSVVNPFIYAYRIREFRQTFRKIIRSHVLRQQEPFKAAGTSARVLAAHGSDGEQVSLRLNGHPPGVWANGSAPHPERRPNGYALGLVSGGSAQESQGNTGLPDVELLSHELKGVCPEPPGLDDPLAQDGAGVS

Regarding `O[C@@H]1[C@H](O)[C@@H](CCl)O[C@H]1n1cnc2c(NC3C[C@@H]4CC[C@@H]3C4)ncnc21` (mixture of isomers) [Compound 28, 5′-chloro-5′-deoxy-N^6-(±)-endo-norborn-2-yl)adenosine], the “selectivity hA1AR vs hA3AR” value on hA1AR is recorded as ~ 2600 fold. Further, in assay [1] (1–2 mg/kg ip), the “effect on second phase of formalin-induced hyperalgesia” value is reported as “inhibited the second phase of formalin-induced hyperalgesia in a dose-dependent manner”. The “effect on second phase of formalin test in presence of A1AR antagonist 29” value in assay [1] is reported as “blocked”. The “selectivity mouse A1AR vs A3AR” value in the assay on mouse A1AR is given as ~ 10 000 fold. Moreover, the “effect of the combination of 28 and 31 in formalin test” value in assay [2] is “showed greater effects when combined in reducing both the first and the second phases of formalin test”.
`CCn1nnc([C@H]2O[C@@H](n3cnc4c(NC5CC5)ncnc43)C(O)C2O)n1` (stereo in doubt) [Compound 1, (2R,3S,4R,5R)-2-(6-(Cyclopropylamino)-9H-purin-9-yl)-5-(2-ethyl-2H-tetrazol-5-yl)tetrahydrofuran-3,4-diol]: the “functional behaviour at hA2B receptor” value at A2B ARs [3] is on record as “partial A2BAR agonists”.
`CCn1nnc([C@H]2O[C@@H](n3cnc4c(NCC5CC5)ncnc43)C(O)C2O)n1` (stereo in doubt) [Compound 3, (2R,3S,4R,5R)-2-(6-((Cyclopropylmethyl)amino)-9H-purin-9-yl)-5-(2-ethyl-2H-tetrazol-5-yl)tetrahydrofuran-3,4-diol]: the “functional behaviour at hA2B receptor” value at A2B ARs [3] is given as “partial A2BAR agonists”.
On the same count and under the same terms, for `CCn1nnc([C@H]2O[C@@H](n3cnc4c(NCc5cccc(F)c5)ncnc43)C(O)C2O)n1` (stereo in doubt) [Compound 9, (2R,3R,4S,5R)-2-(2-Ethyl-2H-tetrazol-5-yl)-5-(6-((3-fluorobenzyl)amino)-9H-purin-9-yl)tetrahydrofuran-3,4-diol] the value was “partial A2BAR agonists”.
Regarding `CCn1nnc([C@H]2O[C@@H](n3cnc4c(NCc5cccc(Cl)c5)ncnc43)C(O)C2O)n1` (stereo in doubt) [Compound 11, (2R,3S,4R,5R)-2-(6-((3-Chlorobenzyl)amino)-9H-purin-9-yl)-5-(2-ethyl-2H-tetrazol-5-yl)tetrahydrofuran-3,4-diol], the “effect on formalin-induced nociceptive behavior” value in assay [2] (0.5–1.0 mg/kg ip, 10 min before formalin, P < 0.005) is “reduced the late nociceptive behavior induced by formalin in a dose-dependent manner”.
Turning to `CCn1nnc([C@H]2O[C@@H](n3cnc4c(NC)nc(Cl)nc43)[C@H](O)[C@@H]2O)n1` [Compound 23], the “efficacy (pag, partial agonist % efficacy) A2B” value on A2B ARs [4] is listed as 75%.
Consider `CCn1nnc([C@H]2O[C@@H](n3cnc4c(NCc5cccc(I)c5)nc(Cl)nc43)[C@H](O)[C@@H]2O)n1` [Compound 26], for which the “efficacy (pag, partial agonist % efficacy) A2B” value on A2B ARs [4] is reported as 76%. At hA2A receptor, the “efficacy (pag, partial agonist % efficacy) A2A” value is on record as 75%. In addition, the “effect on formalin-induced nociceptive behavior” value in assay [2] (highest dose tested 1 mg/kg ip, 10 min before formalin) was “inactive”.
Take `C[C@@]1(O)[C@H](O)[C@@H](CO)O[C@H]1n1cnc2c(NC3CCCC3)nc(Cl)nc21` [Compound 27, 2-chloro-2′-C-methyl-N^6-cyclopentyladenosine]: the “effect on second phase of formalin-induced hyperalgesia” value in assay [1] (2.5–5 mg/kg ip) was “inhibited the second phase of formalin-induced hyperalgesia in a dose-dependent manner”. The “effect on second phase of formalin test in presence of A1AR antagonist 29” value in assay [1] is “blocked”.
In the case of `CNC(=O)[C@H]1O[C@@H](n2cnc3c(NCc4cccc(I)c4)nc(Cl)nc32)[C@H](O)[C@@H]1O` [Compound 31, 2-chloro-N^6-(3-iodobenzyl)-5′-N-methylcarboxamidoadenosine], the “effect of the combination of 22 and 31 in formalin test” value in assay [2] (22 0.3 mg/kg ip + 31 1 mg/kg ip, 10 min before formalin, P < 0.005) was “completely erased the second phase and reduced the first phase of formalin-induced nociceptive behavior; also recorded: reduced completely the nocifensive behavior in both the first and the second phases of formalin test”. In addition, in assay [2], the “effect of the combination of 28 and 31 in formalin test” value is “showed greater effects when combined in reducing both the first and the second phases of formalin test”.
